Values after ≈ are worked out from the molar mass of the structure shown.
Key:
Enterobacter cloacae [1] = assay: Antibacterial activity against Enterobacter cloacae 265A; assay type: functional
Escherichia coli [2] = assay: Antibacterial activity against Escherichia coli EC14; assay type: functional; conditions: Escherichia coli; read-out: MIC
Cavia porcellus [3] = species: Cavia porcellus; assay: In vitro relative anticholinergic potential in isolated guinea pig trachea; assay type: functional
Outline: (§1)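 Guinea pig trachea in Krebs' solution at 37.5 °C, 95% O2/5% CO2, pH 7.4, 2 g resting tension. Cumulative carbachol log dose-response curve (3-fold steps) run before and 30 min after adding antagonist at 1 mM. […] Tukey test on log2 dose ratios.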

Cavia porcellus [4] = species: Cavia porcellus; assay: In vitro relative anticholinergic activity in isolated guinea pig trachea; assay type: functional; conditions: read-out: pA2 (converted); outline: as §1
Klebsiella pneumoniae [5] = assay: microbe, parasite or virus in culture; assay type: functional
Pseudomonas aeruginosa [6] = assay: Antibacterial activity against Pseudomonas aeruginosa X528; assay type: functional
Pseudomonas aeruginosa [7] = assay: Antibacterial activity against Pseudomonas aeruginosa PS18; assay type: functional
Staphylococcus aureus [8] = assay: Antibacterial activity against penicillin G resistance Staphylococcus aureus; assay type: functional
Staphylococcus aureus [9] = assay: Antibacterial activity against penicillin G susceptible Staphylococcus aureus; assay type: functional
Streptococcus pneumoniae = assay: Antibacterial activity against Streptococcus pneumoniae; assay type: functional
Serratia marcescens = assay: Antibacterial activity against Serratia marcescens SE3; assay type: functional
Streptococcus pyogenes = assay: Antibacterial activity against Streptococcus pyogenes; assay type: functional
Enterococcus faecium = assay: Antibacterial activity against Enterococcus faecium; assay type: functional; conditions: Enterococcus faecium; read-out: MIC
Escherichia coli [10] = assay: In vitro relative hydrolysis rate against Escherichia coli IIIa; assay type: functional
Outline: (§2)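 Spectrophotometric hydrolysis at 265 nm, substrate exposed to partially purified cell-free β-lactamase preparations; rate expressed as percentage of the cephaloridine rate.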

Enterobacter cloacae [11] = assay: In vitro relative hydrolysis rate against Enterobacter Ia; assay type: functional; outline: as §2
Enterobacter cloacae [12] = assay: Antibacterial activity against Enterobacter cloacae EB5; assay type: functional
Escherichia coli [13] = assay: Antibacterial activity against Escherichia coli TEM; assay type: functional
Klebsiella pneumoniae [14] = assay: Antibacterial activity against Klebsiella pneumoniae X26; assay type: functional; conditions: Klebsiella pneumoniae; read-out: MIC
Klebsiella pneumoniae [15] = assay: In vitro relative hydrolysis rate against Klebsiella IV; assay type: functional; outline: as §2
Pseudomonas aeruginosa [16] = assay: In vivo efficacy against Pseudomonas aeruginosa infected mice treated at 1 hr and 5 hr post infection; assay type: functional
Staphylococcus aureus [17] = assay: In vivo efficacy against Staphylococcus aureus infected mice treated at 1 hr and 5 hr post infection; assay type: functional
Escherichia coli [18] = assay: In vivo efficacy against Escherichia coli infected mice treated at 1 hr and 5 hr post infection; assay type: functional
Escherichia coli [19] = assay: In vivo efficacy against Escherichia coli infections in mice; assay type: functional; conditions: Escherichia coli; read-out: MIC
Pseudomonas aeruginosa [20] = assay: In vivo efficacy against Pseudomonas aeruginosa infections in mice; assay type: functional
Staphylococcus aureus [21] = assay: In vivo efficacy against Staphylococcus aureus infections in mice; assay type: functional
Pseudomonas aeruginosa [22] = assay: In vitro relative hydrolysis rate against Pseudomonas Id; assay type: functional; outline: as §2
Staphylococcus aureus [23] = assay: In vitro relative hydrolysis rate against Staphylococcus aureus; assay type: functional; outline: as §2
[24] = Terminal half life in dogs at the dose of 60 mg/kg.; assay type: ADME, organism-based, Canis lupus familiaris; design: dose 60 mg/kg; conditions: dog, in vivo
Outline: (§3)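 Overnight-fasted female mongrel dogs with a Foley bladder catheter; bolus into the cephalic vein. Plasma and urine collected before dosing and over 24 h after. Antibacterial activity measured by microbiological assay.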

Canis familiaris = assay: Percent of dose in dogs urine at the dose of 60 mg/kg.; assay type: functional, Canis lupus familiaris; outline: as §3
[25] = In vitro dose required for anticholinergic activity in isolated guinea pig trachea; assay type: functional
[26] = Enterobacter cloacae, read-out: MIC
[27] = Klebsiella pneumoniae, read-out: MIC
[28] = Pseudomonas aeruginosa, read-out: MIC
[29] = Staphylococcus aureus, read-out: MIC
[30] = Streptococcus pneumoniae, read-out: MIC
[31] = Serratia marcescens, read-out: MIC
[32] = Streptococcus pyogenes, read-out: MIC
[33] = Escherichia coli, read-out: MIC
[34] = Pseudomonas aeruginosa, read-out: ED50
[35] = Staphylococcus aureus, read-out: ED50
[36] = Escherichia coli, read-out: ED50

Row | SMILES | MIC (Enterobacter cloacae [1]; [26]) [µg/mL] | MIC (Escherichia coli [2]) [µg/mL] | RAP (Cavia porcellus [3]) | MIC (Klebsiella pneumoniae [5]; [27]) [µg/mL] | MIC (Pseudomonas aeruginosa [6]; [28]) [µg/mL] | MIC (Pseudomonas aeruginosa [7]; [28]) [µg/mL] | MIC (Staphylococcus aureus [8]; [29]) [µg/mL] | MIC (Staphylococcus aureus [9]; [29]) [µg/mL] | MIC (Streptococcus pneumoniae; [30]) [µg/mL] | MIC (Serratia marcescens; [31]) [µg/mL] | MIC (Streptococcus pyogenes; [32]) [µg/mL] | MIC (Enterococcus faecium) [µg/mL] | Hydrolysis rate (Escherichia coli [10]) | Hydrolysis rate (Enterobacter cloacae [11]) | MIC (Klebsiella pneumoniae [14]) [µg/mL] | MIC (Escherichia coli [19]) [µg/mL] | half-life [24] [h] | Percent of dose recovered in urine (Canis familiaris) [%] | MIC (Enterobacter cloacae [12]; [26]) [µg/mL] | MIC (Escherichia coli [13]; [33]) [µg/mL] | also measured
1 | CO/N=C(\C(=O)N[C@@H]1C(=O)N2C(C(=O)[O-])=C(C[n+]3ccc4sc(C)nc4c3)CS[C@H]12)c1csc(N)n1 | 2 (≈ 3.67 µM) | 0.015 (≈ 0.0275 µM) | 7 | 2 (≈ 3.67 µM) | 4 (≈ 7.33 µM) | 8 (≈ 14.7 µM) | 2 (≈ 3.67 µM) | 2 (≈ 3.67 µM) | 0.015 (≈ 0.0275 µM) | 0.125 (≈ 0.229 µM) | 0.008 (≈ 0.0147 µM) | 128 (≈ 235 µM) |  |  |  |  |  |  |  |  | Kb (Cavia porcellus [4]): 603 µM
2 | CO/N=C(\C(=O)N[C@@H]1C(=O)N2C(C(=O)[O-])=C(C[n+]3ccc(CC(=O)NO)cc3)CS[C@H]12)c1csc(N)n1 (stereo in doubt; 9) |  | 0.03 (≈ 0.0548 µM) |  |  |  |  |  |  |  |  |  | 128 (≈ 234 µM) | 0.1 | 0.2 | 0.03 (≈ 0.0548 µM) | 0.03 (≈ 0.0548 µM) |  |  |  |  | MIC (Enterobacter cloacae [1]): 32 µg/mL (≈ 58.4 µM); MIC (Enterobacter cloacae [12]): 0.25 µg/mL (≈ 0.457 µM); MIC (Escherichia coli [13]): 0.03 µg/mL (≈ 0.0548 µM); MIC (Klebsiella pneumoniae [5]): 4 µg/mL (≈ 7.3 µM); Hydrolysis rate (Klebsiella pneumoniae [15]): 1.2; ED50 (Pseudomonas aeruginosa [16]): 39 mg/kg; ED50 (Staphylococcus aureus [17]): 1 mg/kg; ED50 (Escherichia coli [18]): <0.3 mg/kg; MIC (Pseudomonas aeruginosa [20]): 16 µg/mL (≈ 29.2 µM); MIC (Staphylococcus aureus [21]): 1 µg/mL (≈ 1.83 µM); Hydrolysis rate (Pseudomonas aeruginosa [22]): 0.1; MIC (Pseudomonas aeruginosa [6]): 8 µg/mL (≈ 14.6 µM); MIC (Pseudomonas aeruginosa [7]): 4 µg/mL (≈ 7.3 µM); MIC (Staphylococcus aureus [8]): 4 µg/mL (≈ 7.3 µM); MIC (Staphylococcus aureus [9]): 2 µg/mL (≈ 3.65 µM); MIC (Streptococcus pneumoniae): 0.03 µg/mL (≈ 0.0548 µM); MIC (Serratia marcescens): 0.125 µg/mL (≈ 0.228 µM); Hydrolysis rate (Staphylococcus aureus [23]): 6.9; MIC (Streptococcus pyogenes): 0.03 µg/mL (≈ 0.0548 µM)
3 | CO/N=C(\C(=O)N[C@@H]1C(=O)N2C(C(=O)[O-])=C(C[n+]3ccc4sc(C)cc4c3)CS[C@H]12)c1csc(N)n1 | 4 (≈ 7.34 µM) | 0.015 (≈ 0.0275 µM) |  | 1 (≈ 1.84 µM) | 2 (≈ 3.67 µM) | 8 (≈ 14.7 µM) | 4 (≈ 7.34 µM) | 0.5 (≈ 0.918 µM) | < 0.008 | 0.06 (≈ 0.11 µM) | < 0.008 | > 128 |  |  | < 0.008 |  | 1.67 | 64 | 0.06 (≈ 0.11 µM) | 0.015 (≈ 0.0275 µM) | 
4 | CO/N=C(\C(=O)N[C@@H]1C(=O)N2C(C(=O)[O-])=C(C[n+]3ccc4ccccc4c3)CS[C@H]12)c1csc(N)n1 | 8 (≈ 15.3 µM) | 0.015 (≈ 0.0286 µM) |  | 2 (≈ 3.81 µM) | 2 (≈ 3.81 µM) | 4 (≈ 7.63 µM) | 1 (≈ 1.91 µM) | 1 (≈ 1.91 µM) | 0.015 (≈ 0.0286 µM) | 0.06 (≈ 0.114 µM) | < 0.008 | 128 (≈ 244 µM) | 0.2 | 0.3 | 0.015 (≈ 0.0286 µM) | 0.015 (≈ 0.0286 µM) |  |  | 0.06 (≈ 0.114 µM) | 0.03 (≈ 0.0572 µM) | Hydrolysis rate (Klebsiella pneumoniae [15]): 2.8; ED50 (Pseudomonas aeruginosa [16]; [34]): 9 mg/kg; ED50 (Staphylococcus aureus [17]; [35]): 0.4 mg/kg; ED50 (Escherichia coli [18]; [36]): 0.04 mg/kg; MIC (Pseudomonas aeruginosa [20]; [28]): 8 µg/mL (≈ 15.3 µM); MIC (Staphylococcus aureus [21]; [29]): 1 µg/mL (≈ 1.91 µM); Hydrolysis rate (Pseudomonas aeruginosa [22]): 0.1; Hydrolysis rate (Staphylococcus aureus [23]): 9.3
5 | CO/N=C(\C(=O)N[C@@H]1C(=O)N2C(C(=O)[O-])=C(C[n+]3ccc4occc4c3)CS[C@H]12)c1csc(N)n1 | 4 (≈ 7.77 µM) | 0.015 (≈ 0.0292 µM) |  | 4 (≈ 7.77 µM) | 1 (≈ 1.94 µM) | 2 (≈ 3.89 µM) | 4 (≈ 7.77 µM) | 0.5 (≈ 0.972 µM) | < 0.008 | 0.03 (≈ 0.0583 µM) | < 0.008 | > 128 |  |  | 0.015 (≈ 0.0292 µM) | 0.015 (≈ 0.0292 µM) | 1.33 | 94 | 0.06 (≈ 0.117 µM) | 0.03 (≈ 0.0583 µM) | ED50 (Pseudomonas aeruginosa [16]; [34]): 18 mg/kg; ED50 (Staphylococcus aureus [17]; [35]): < 0.6 mg/kg; ED50 (Escherichia coli [18]; [36]): < 0.6 mg/kg; MIC (Pseudomonas aeruginosa [20]; [28]): 4 µg/mL (≈ 7.77 µM); MIC (Staphylococcus aureus [21]; [29]): 1 µg/mL (≈ 1.94 µM)
6 | CO/N=C(\C(=O)N[C@@H]1C(=O)N2C(C(=O)[O-])=C(C[n+]3ccc4sc(C(=O)O)cc4c3)CS[C@H]12)c1csc(N)n1 | 32 (≈ 55.7 µM) | < 0.008 | 2 | 4 (≈ 6.96 µM) | 2 (≈ 3.48 µM) | 8 (≈ 13.9 µM) | 16 (≈ 27.8 µM) | 2 (≈ 3.48 µM) | < 0.008 | 0.06 (≈ 0.104 µM) | < 0.008 | > 128 |  |  | < 0.008 |  | 1.5 | 98 | 0.06 (≈ 0.104 µM) | 0.03 (≈ 0.0522 µM) | Dose ratio [25]: 1.52
